ChEMBL document CHEMBL3414433, “Discovery and profiling of a selective and efficacious Syk inhibitor” (J Med Chem, 2015)
The source made the active and inactive calls. The calls are words filed in the database; no cut-off is given here.

What was measured:
Canis familiaris [1] = test: Dose normalized AUC in Beagle dog at 0.3 mg/kg, po; format: ADME, organism-based, Canis lupus familiaris; parameters: dose 0.3 mg/kg, route oral; conditions: in vivo
Procedure, shortened: (§1)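 One-in-one dosing in Beagle dogs: i.v. 0.1 mg/kg in NMP/PEG200 (3:7); p.o. 0.3 mg/kg in MC/water (0.5:99.5). Exposure values dose normalized.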

Rattus norvegicus [2] = species on record: Rattus norvegicus; test: Hepatotoxicity in rat assessed as portal inflammation measured for 4 weeks by GLP study; format: toxicity, organism-based; conditions: in vivo, 672 h
Rattus norvegicus [3] = test: In vivo inhibition of Syk in Lewis rat assessed as reduction in FcgR-induced SLP76 phosphorylation in peripheral blood monocytes at 22 mg/kg, po measured after 2 hrs relative to vehicle-treated control; format: functional
Procedure, shortened: (§2)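 Single oral dose of 22 mg/kg to Lewis rats; blood sampled at 2, 4 and 24 h after dosing for compound level and ex vivo FcγR-induced phospho-SLP76 in peripheral blood monocytes.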

[4] = Drug uptake in blood of Lewis rat collagen-induced arthritis model at 30 mg/kg, po qd administered on day 15 post immunization measured at 24 hrs on day 18; format: ADME, organism-based; parameters: dose 30 mg/kg, route oral; conditions: read-out: Drug uptake
Procedure, shortened: (§3)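 Collagen-arthritic Lewis rats given 3, 10 or 30 mg/kg p.o. once daily from day 15; blood levels measured on day 18 (third day of treatment) at 4, 8 and 24 h after dosing.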

[5] = Mean residence time in Beagle dog at 0.1 mg/kg, iv and 0.3 mg/kg, po; format: ADME, organism-based, Canis lupus familiaris; conditions: in vivo
Procedure, shortened: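 Beagle dogs dosed one-in-one. The i.v. dose was 0.1 mg/kg in NMP/PEG200 (3:7), and the p.o. dose was 0.3 mg/kg in MC/water (0.5:99.5). Blood levels were followed after each route.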

[6] = Mean residence time in Sprague-Dawley rat at 1 mg/kg, iv and 3 mg/kg, po administered as cassette dosing; format: ADME, organism-based; conditions: in vivo
Procedure, shortened: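 Rats were dosed i.v. at 1 mg/kg in NMP/PEG200 (3:7) and p.o. at 3 mg/kg in CMC/water/Tween (0.5:99:0.5). PK parameters were derived from blood concentration–time curves for both routes.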

[7] = molecular target: Serine/threonine-protein kinase PAK 5 (Homo sapiens, UniProt Q9P286); test: Competitive binding affinity to human PAK7
[8] = Drug metabolism in liver microsomes (unknown origin); format: ADME
[9] = molecular target: Voltage-gated inwardly rectifying potassium channel KCNH2 (Homo sapiens, UniProt Q12809); test: Inhibition of human ERG expressed in CHO cells by automated Qpatch clamp assay; format: cell-based
[10] = molecular target: Tyrosine-protein kinase SYK (Homo sapiens, UniProt P43405); test: Inhibition of Syk in anti-CD32 stimulated CD14+ human monocytes assessed as phospho-SLP76 level preincubated for 30 mins followed by anti-CD32 stimulation measured after 5 mins by flow cytometric analysis
Rattus norvegicus [11] = test: Antiarthritic activity in Lewis rat collagen-induced arthritis model assessed as reduction of joint damage/erosions in hind paw at 3 to 30 mg/kg, po qd administered on day 15 post immunization measured after day 28 by Giemsa/safranin O staining-based assay; format: functional, organism-based
Procedure, shortened: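 Female Lewis rats (140−160 g), arthritis induced by porcine collagen immunization (day 0) and boost (day 7); rats with swollen joints randomized, dosed orally once daily from day 15 to day 28. Hind paws taken on day 28, fixed in 10% buffered formalin for 48 h, decalcified over 16 days, paraffin-embedded; 3 μm sections stained with Giemsa and safranin O and scored.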

[12] = molecular target: T1, Tyrosine-protein kinase ZAP-70 (Homo sapiens, UniProt P43403); test: Inhibition of human ZAP70
T1 sequence (P43403 whole entry): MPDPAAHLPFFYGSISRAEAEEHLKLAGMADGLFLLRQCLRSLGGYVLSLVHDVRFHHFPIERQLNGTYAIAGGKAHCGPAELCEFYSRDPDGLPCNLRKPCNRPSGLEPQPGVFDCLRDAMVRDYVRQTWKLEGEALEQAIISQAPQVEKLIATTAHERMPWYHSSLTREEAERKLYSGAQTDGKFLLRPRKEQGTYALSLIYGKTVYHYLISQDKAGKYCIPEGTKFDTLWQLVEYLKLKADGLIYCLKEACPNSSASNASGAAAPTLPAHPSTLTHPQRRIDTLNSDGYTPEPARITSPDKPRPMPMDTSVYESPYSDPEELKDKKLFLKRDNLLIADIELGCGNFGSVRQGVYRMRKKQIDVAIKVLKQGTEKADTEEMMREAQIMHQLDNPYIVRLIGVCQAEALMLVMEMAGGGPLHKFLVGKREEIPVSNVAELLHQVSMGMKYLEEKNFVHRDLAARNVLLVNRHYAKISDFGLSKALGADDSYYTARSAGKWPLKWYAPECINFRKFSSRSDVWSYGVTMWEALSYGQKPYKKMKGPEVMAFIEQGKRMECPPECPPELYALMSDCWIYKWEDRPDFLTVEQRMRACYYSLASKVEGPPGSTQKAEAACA

Canis familiaris [13] = test: Dose normalized AUC in Beagle dog at 0.1 mg/kg, iv; format: ADME, organism-based, Canis lupus familiaris; parameters: dose 0.1 mg/kg, route intravenous; conditions: in vivo; procedure, shortened: as §1
Rattus norvegicus [14] = test: Antiarthritic activity in Lewis rat collagen-induced arthritis model assessed as reversal of paw swelling at 3 to 30 mg/kg, po qd administered on day 15 post immunization measured after day 28; format: functional, organism-based
Procedure, shortened: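 Collagen arthritis in female Lewis rats (porcine collagen day 0, boost day 7); swollen-joint rats randomized and given oral doses of 3, 10 or 30 mg/kg once daily, days 15–28. Swelling scored visually three times a week, per paw 0−3 metatarsal plus 0−3 ankle, composite 0−12 per rat; group means calculated.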

Rattus norvegicus [15] = species on record: Rattus norvegicus; test: Drug metabolism in rat; format: ADME, organism-based; conditions: in vivo
[16] = Drug uptake in Lewis rat blood at 22 mg/kg, po measured after 2 hrs; format: ADME, organism-based; parameters: dose 22 mg/kg, route oral; conditions: read-out: Drug uptake; procedure, shortened: as §2
[17] = Drug uptake in blood of Lewis rat collagen-induced arthritis model at 30 mg/kg, po qd administered on day 15 post immunization measured at 8 hrs on day 18; format: ADME, organism-based; parameters: dose 30 mg/kg, route oral; conditions: read-out: Drug uptake; procedure, shortened: as §3
Rattus norvegicus [18] = test: Increase in body weight gain in Lewis rat collagen-induced arthritis model at 3 to 30 mg/kg, po qd administered on day 15 post immunization measured up to day 28; format: functional, organism-based
Procedure, shortened: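 Lewis rats with collagen-induced arthritis, randomized once joints swelled and given 3, 10 or 30 mg/kg p.o. once daily from day 15 to 28; animals weighed regularly throughout, compared against vehicle-treated rats.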

Sequence of Serine/threonine-protein kinase PAK 5 (Q9P286 whole entry): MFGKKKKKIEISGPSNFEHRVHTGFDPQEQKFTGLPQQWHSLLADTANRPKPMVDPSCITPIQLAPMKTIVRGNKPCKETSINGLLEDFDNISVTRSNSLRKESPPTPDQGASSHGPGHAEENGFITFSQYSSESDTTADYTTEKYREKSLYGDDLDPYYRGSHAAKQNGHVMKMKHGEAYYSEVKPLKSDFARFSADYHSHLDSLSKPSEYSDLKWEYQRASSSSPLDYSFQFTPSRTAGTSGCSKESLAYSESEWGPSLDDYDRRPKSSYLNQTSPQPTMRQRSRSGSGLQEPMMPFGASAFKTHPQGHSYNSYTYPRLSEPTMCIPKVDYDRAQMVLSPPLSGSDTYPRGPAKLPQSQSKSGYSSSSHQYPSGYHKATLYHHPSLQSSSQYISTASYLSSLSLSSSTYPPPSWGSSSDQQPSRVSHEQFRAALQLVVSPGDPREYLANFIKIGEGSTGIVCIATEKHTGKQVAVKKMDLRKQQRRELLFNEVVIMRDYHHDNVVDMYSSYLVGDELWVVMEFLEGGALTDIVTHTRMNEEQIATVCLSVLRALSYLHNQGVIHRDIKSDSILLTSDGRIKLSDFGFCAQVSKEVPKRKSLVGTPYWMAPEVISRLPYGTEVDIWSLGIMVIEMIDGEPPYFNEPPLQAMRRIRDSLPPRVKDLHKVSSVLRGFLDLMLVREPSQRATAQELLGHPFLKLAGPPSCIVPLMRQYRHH
Sequence of Voltage-gated inwardly rectifying potassium channel KCNH2 (Q12809 whole entry): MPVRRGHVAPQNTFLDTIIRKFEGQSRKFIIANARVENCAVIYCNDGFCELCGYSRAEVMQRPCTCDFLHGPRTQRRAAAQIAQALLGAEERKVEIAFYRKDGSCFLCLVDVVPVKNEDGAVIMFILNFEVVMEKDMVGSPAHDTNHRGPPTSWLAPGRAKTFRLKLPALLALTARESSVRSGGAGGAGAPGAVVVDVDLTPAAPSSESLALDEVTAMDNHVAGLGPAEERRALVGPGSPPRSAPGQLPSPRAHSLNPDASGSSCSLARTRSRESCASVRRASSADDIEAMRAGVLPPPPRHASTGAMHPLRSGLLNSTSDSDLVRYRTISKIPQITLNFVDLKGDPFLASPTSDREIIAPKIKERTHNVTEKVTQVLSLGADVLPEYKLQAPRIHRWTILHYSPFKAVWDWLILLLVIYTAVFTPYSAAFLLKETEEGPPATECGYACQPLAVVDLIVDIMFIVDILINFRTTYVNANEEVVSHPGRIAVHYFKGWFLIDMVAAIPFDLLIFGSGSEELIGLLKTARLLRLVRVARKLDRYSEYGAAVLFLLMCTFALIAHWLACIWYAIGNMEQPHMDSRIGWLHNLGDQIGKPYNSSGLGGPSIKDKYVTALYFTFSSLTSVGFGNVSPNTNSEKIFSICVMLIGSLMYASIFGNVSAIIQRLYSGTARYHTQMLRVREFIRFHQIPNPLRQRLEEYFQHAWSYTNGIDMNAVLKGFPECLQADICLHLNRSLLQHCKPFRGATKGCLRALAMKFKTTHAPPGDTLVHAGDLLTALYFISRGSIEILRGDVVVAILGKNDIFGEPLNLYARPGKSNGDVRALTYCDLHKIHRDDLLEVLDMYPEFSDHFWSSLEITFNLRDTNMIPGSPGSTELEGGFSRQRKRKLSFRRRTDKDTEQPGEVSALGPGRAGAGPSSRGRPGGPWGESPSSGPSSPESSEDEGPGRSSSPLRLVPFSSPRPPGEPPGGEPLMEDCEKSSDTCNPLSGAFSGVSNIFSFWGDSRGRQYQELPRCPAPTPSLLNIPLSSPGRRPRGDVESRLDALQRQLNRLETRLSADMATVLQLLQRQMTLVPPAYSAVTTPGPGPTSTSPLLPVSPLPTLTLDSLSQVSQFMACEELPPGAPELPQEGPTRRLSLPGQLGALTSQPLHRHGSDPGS

- AUC/dose (Canis familiaris [1]): 1836 nM·h
- concentration at 24 h [4]: 461 nM
- MRT [5]: 8.4 h
- MRT [6]: 8.7 h
- Kd [7]: 12 nM
- Drug metabolism [8]: metabolite_notdetected
- IC50 [10]: 367 nM
- IC50 [12]: 251 nM
- AUC/dose (Canis familiaris [13]): 3414 nM·h
- Drug metabolism (Rattus norvegicus [15]): metabolite_notdetected
- concentration at 2 h [16]: 900 nM
- concentration at 8 h [17]: 1720 nM
SMILES: NC(=O)c1nnc(N[C@@H]2CCCC[C@@H]2N)nc1Nc1cccc2cc[nH]c12
- Activity (Rattus norvegicus [2]): Toxic
- inhibition in vivo at 22 mg/kg (Rattus norvegicus [3]): 90%
- IC50 [9]: 25900 nM
- Activity (Rattus norvegicus [11]): Active
- Activity (Rattus norvegicus [14]): Active
- Activity (Rattus norvegicus [18]): Active
